Assays:
[1] = Antiproliferative activity against human Nc37 cells assessed as cell viability at 0.1 mM after 72 hrs by trypan blue dye based hemocytometer analysis relative to control; design: species or system NC-37; details: read-out: Activity
Summary of the method: (§1)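 Nc 37 (normal donor buffy coat), RPMI 6410 (myeloblastic leukemia) and murine L1210 cells. Compound dissolved in Me2SO, held at 37° overnight for sterilization, diluted in RPMI 1640 + 10% fetal calf serum to final 10⁻⁴ M with 0.5% Me2SO. Unagitated tubes seeded at 2–5 × 10⁵ cells/ml from log-phase stocks. Trypan blue (0.05%) hemocytometer counts every 24 h. Viable density versus control at 72 h banded into rating categories.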

[2] = Antiproliferative activity against human RPMI6410 cells assessed as cell viability at 0.1 mM after 72 hrs by trypan blue dye based hemocytometer analysis relative to control; type: functional; details: RPMI 6410, 72 h, read-out: Activity; summary of the method: as §1
L1210 = test: Antiproliferative activity against mouse L1210 cells assessed as cell viability at 0.1 mM after 72 hrs by trypan blue dye based hemocytometer analysis relative to control; type: functional; details: L1210, 72 h, read-out: Activity; summary of the method: as §1
[3] = Antiproliferative activity against human RPMI6410 cells assessed as growth inhibition at 0.1 mM; type: functional; details: RPMI 6410; summary of the method: as §1

Row | SMILES | viability at 72 h, 100 µM [1] [%] | viability at 100 µM [2] [%] | viability at 100 µM (L1210) [%] | inhibition at 100 µM [3] [%]
1 | c1ccc(CNc2ncnc3[nH]ncc23)cc1 | 30 | 30 | 0 | –
2 | CCNc1ncnc2[nH]ncc12 | 90 | 90 | 60 | –
3 | CC(C)Nc1ncnc2[nH]ncc12 | 30 | 60 | 90 | –
4 | CCCCNC(=O)Nc1ncnc2[nH]cnc12 | – | – | – | 70
5 | C=CCNc1ncnc2[nH]ncc12 | 60 | 30 | 60 | –
6 | O=C(O)CNC(=O)Nc1ncnc2[nH]ncc12 | 90 | 60 | 80 | –
7 | CC(C)NC(=O)Nc1ncnc2[nH]ncc12 | 30 | 80 | 80 | –
8 | C=CCNC(=O)Nc1ncnc2[nH]ncc12 | 30 | 90 | 0 | –
9 | C#CCNC(=O)Nc1ncnc2[nH]ncc12 | 90 | 30 | 60 | –
10 | CCCCNC(=O)Nc1ncnc2[nH]ncc12 | 80 | 80 | 60 | –
11 | CC(C)CNC(=O)Nc1ncnc2[nH]ncc12 | 60 | 60 | 60 | –
12 | CC(C)(C)NC(=O)Nc1ncnc2[nH]ncc12 | 60 | 60 | 30 | –
13 | CCCCCNC(=O)Nc1ncnc2[nH]ncc12 | 0 | 30 | 30 | –
14 | CC(C)CCNC(=O)Nc1ncnc2[nH]ncc12 | 60 | 60 | 60 | –
15 | CC(C)(C)CNC(=O)Nc1ncnc2[nH]ncc12 | 60 | 60 | 30 | –
16 | C[C@@H](O)[C@H](NC(=O)Nc1ncnc2[nH]ncc12)C(=O)O | 30 | 30 | 30 | –
17 | CCCCCCCCNC(=O)Nc1ncnc2[nH]ncc12 | 0 | 0 | 0 | –
18 | CCOCCNC(=O)Nc1ncnc2[nH]ncc12 | 80 | 30 | 80 | –
19 | O=C(Nc1ncnc2[nH]ncc12)NC12CC3CC(CC(C3)C1)C2 | 30 | 30 | 0 | –
20 | O=C(NCCCc1ccccc1)Nc1ncnc2[nH]ncc12 | 30 | 60 | 60 | –
21 | O=C(NCCCCc1ccccc1)Nc1ncnc2[nH]ncc12 | 60 | 80 | 30 | –
22 | O=C(Nc1ccccc1)Nc1ncnc2[nH]ncc12 | 90 | 30 | 60 | –
23 | O=C(Nc1ccccc1F)Nc1ncnc2[nH]ncc12 | 90 | 60 | 60 | –
24 | O=C(Nc1ccccc1Cl)Nc1ncnc2[nH]ncc12 | 90 | 80 | 60 | –
25 | O=C(Nc1cccc(Cl)c1)Nc1ncnc2[nH]ncc12 | 0 | 0 | 0 | –
26 | O=C(Nc1ccc(Cl)cc1)Nc1ncnc2[nH]ncc12 | 30 | 30 | 30 | –
27 | CCCCCNC(=O)Nc1ncnc2[nH]cnc12 | – | – | – | 70
28 | CC(C)CCNC(=O)Nc1ncnc2[nH]cnc12 | – | – | – | 70
29 | CC(C)CCNc1ncnc2[nH]ncc12 | 0 | 30 | 0 | –

— ChEMBL document CHEMBL3272068, “Synthesis and biological activities of some N4-substituted 4-aminopyrazolo(3,4-d)pyrimidines” (J Med Chem, 1976)
